Key:
Clostridioides difficile [1] = experiment: Potency index, ratio of vancomycin MIC to test compound MIC for antibacterial activity against Clostridioides difficile NR-32904 P30; assay type: functional
[2] = Selectivity ratio of MIC for antibacterial activity against Bacteroides fragilis HM-709 to antibacterial activity against Clostridioides difficile NR-13435 isolate 9; assay type: ADME
[3] = Selectivity ratio of MIC for antibacterial activity against Bacteroides dorei HM-719 to antibacterial activity against Clostridioides difficile NR-32904 P30; assay type: ADME
[4] = Selectivity ratio of MIC for antibacterial activity against Bacteroides fragilis HM-709 to antibacterial activity against Clostridioides difficile ATCC 43255; assay type: ADME
[5] = Selectivity ratio of MIC for antibacterial activity against Bacteroides fragilis HM-709 to antibacterial activity against Clostridioides difficile NR-32891 P13; assay type: ADME
Enterococcus faecalis = experiment: Antimicrobial activity against vancomycin-resistant Enterococcus […] ATCC 51299 assessed as reduction in microbial growth after 48 hrs by CLSI based broth microdilution method; assay type: functional
Method in brief: (§1)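 CLSI broth microdilution: strains were grown aerobically overnight on tryptone soy agar at 37°C. A 0.5 McFarland suspension was diluted to ~5 × 10^5 CFU/mL in cation-adjusted Mueller-Hinton broth (E. coli) or tryptone soy broth (enterococci), and agents were serially diluted.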

[6] = Selectivity ratio of MIC for antibacterial activity against Bacteroides fragilis HM-711 to antibacterial activity against Clostridioides difficile NR-13435 isolate 9; assay type: ADME
Lactobacillus crispatus [7] = experiment: Antibacterial activity against Lactobacillus crispatus HM-371 assessed as reduction in microbial growth after 48 hrs by broth microdilution method
Method in brief: (§2)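 Gut commensal MICs by broth microdilution: a 0.5 McFarland suspension was diluted to ~5 × 10^5 CFU/mL in BHIS broth (Bacteroides) or MRS broth (Lactobacillus). Agents were serially diluted and incubated 48 h at 37°C. MIC was read by visual inspection of growth.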

[8] = Selectivity ratio of MIC for antibacterial activity against Bacteroides fragilis HM-709 to antibacterial activity against Clostridioides difficile NR-13432 isolate 6; assay type: ADME
Enterococcus faecium = experiment: Antimicrobial activity against vancomycin-resistant Enterococcus faecium ATCC 700221 assessed as reduction in microbial growth after 48 hrs by CLSI based broth microdilution method; assay type: functional; method in brief: as §1
Clostridioides difficile [9] = experiment: Potency index, ratio of vancomycin MIC to test compound MIC for antibacterial activity against Clostridioides difficile NR-13435 isolate 9; assay type: functional
[10] = Apparent permeability across basolateral to apical side in human Caco-2 cells; assay type: ADME, cell-based
Method in brief: (§3)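 Bidirectional Caco-2 monolayer transport was run by a contract lab. Papp = (V_R·C_R,end/Δt)·1/[A·(C_D,mid − C_R,mid)]. Donor mid-point is the mean of the 0-min and end donor concentrations; receiver mid-point is half the end receiver concentration. Concentrations were taken as LC peak areas.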

Lactobacillus crispatus [11] = experiment: Antibacterial activity against Lactobacillus crispatus HM-103 assessed as reduction in microbial growth after 48 hrs by broth microdilution method; method in brief: as §2
[12] = Selectivity ratio of MIC for antibacterial activity against Bacteroides fragilis HM-709 to antibacterial activity against Clostridioides difficile NR-32883 P2; assay type: ADME
Clostridioides difficile [13] = experiment: Antibacterial activity against Clostridioides difficile ATCC 43255 infected in CDI mouse model assessed as survival rate at 50 mg/kg, po for 5 days and measured on day 21 relative to control; assay type: functional; details: ATCC 43255, po, 504 h, time 21 day
[14] = Selectivity ratio of MIC for antibacterial activity against Bacteroides fragilis HM-709 to antibacterial activity against Clostridioides difficile NR-32895 P19; assay type: ADME
Clostridioides difficile [15] = experiment: Potency index, ratio of vancomycin MIC to test compound MIC for antibacterial activity against Clostridioides difficile NR-32895 P19; assay type: functional
[16] = Selectivity ratio of MIC for antibacterial activity against Bacteroides dorei HM-719 to antibacterial activity against Clostridioides difficile NR-13435 isolate 9; assay type: ADME
Clostridioides difficile [17] = experiment: Antimicrobial activity against Clostridioides difficile ATCC 43255 assessed as drug resistance by measuring frequency of mutation at 20 times of MIC after 48 hrs; assay type: functional
Clostridioides difficile [18] = experiment: Antimicrobial activity against Clostridioides difficile ATCC 43255 assessed as drug resistance by measuring frequency of mutation at 15 times of MIC after 48 hrs; assay type: functional
[19] = Selectivity ratio of MIC for antibacterial activity against Bacteroides dorei HM-719 to antibacterial activity against Clostridioides difficile ATCC 43255; assay type: ADME
[20] = Selectivity ratio of MIC for antibacterial activity against Bacteroides fragilis HM-711 to antibacterial activity against Clostridioides difficile ATCC 43255; assay type: ADME
Clostridioides difficile [21] = experiment: Antimicrobial activity against Clostridioides difficile ATCC 43255 assessed as reduction in microbial growth after 48 hrs by broth microdilution method; assay type: functional
Method in brief: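 Broth microdilution: a 0.5 McFarland suspension was diluted in brain heart infusion supplemented (BHIS) broth to ~5 × 10^5 CFU/mL. Agents were serially diluted and plates incubated anaerobically at 37°C for 48 h.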

[22] = Selectivity ratio of MIC for antibacterial activity against Bacteroides fragilis HM-711 to antibacterial activity against Clostridioides difficile NR-32883 P2; assay type: ADME
[23] = Selectivity ratio of MIC for antibacterial activity against Bacteroides fragilis HM-711 to antibacterial activity against Clostridioides difficile NR-32904 P30; assay type: ADME
Clostridioides difficile [24] = experiment: Potency index, ratio of vancomycin MIC to test compound MIC for antibacterial activity against Clostridioides difficile NR-32883 P2; assay type: functional
Phocaeicola dorei = experiment: Antibacterial activity against Bacteroides dorei HM-719 assessed as reduction in microbial growth after 48 hrs by broth microdilution method; assay type: organism-based; method in brief: as §2
[25] = Apparent permeability across apical to basolateral side in human Caco-2 cells; assay type: ADME, cell-based; method in brief: as §3
[26] = Selectivity ratio of MIC for antibacterial activity against Bacteroides fragilis HM-709 to antibacterial activity against Clostridioides difficile NR-32904 P30; assay type: ADME
[27] = Selectivity ratio of MIC for antibacterial activity against Bacteroides dorei HM-719 to antibacterial activity against Clostridioides difficile NR-32883 P2; assay type: ADME
[28] = Selectivity ratio of cytotoxicity against human Caco-2 cells to MIC for antibacterial against clostridioides difficile ATCC BAA 1801; assay type: toxicity, cell-based
[29] = Selectivity ratio of MIC for antibacterial activity against Bacteroides dorei HM-719 to antibacterial activity against Clostridioides difficile NR-32891 P13; assay type: ADME
[30] = Selectivity ratio of MIC for antibacterial activity against Bacteroides dorei HM-719 to antibacterial activity against Clostridioides difficile NR-13432 isolate 6; assay type: ADME
Clostridioides difficile [31] = experiment: Potency index, ratio of vancomycin MIC to test compound MIC for antibacterial activity against Clostridioides difficile NR-32891 P13; assay type: functional
[32] = Selectivity ratio of MIC for antibacterial activity against Bacteroides fragilis HM-711 to antibacterial activity against Clostridioides difficile NR-32891 P13; assay type: ADME
Caco-2 = experiment: Cytotoxicity against human Caco-2 cells assessed as reduction in cell viability at >64 ug/ml after 2 hrs by MTS assay; assay type: cell-based; details: caco-2, 2 h, dose >64 µg/ml
Method in brief: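 Caco-2 cells were exposed to compound for 2 h, then to MTS reagent for 4 h, and absorbance was read at 490 nm. Testing was in triplicate, and viability was expressed as percent of DMSO-treated cells.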

O=C(Nc1nnc(-c2cc(Cl)cc(Cl)c2)o1)c1ccc(SC(F)(F)F)cc1 showed a Ratio (Clostridioides difficile [1]) of 2.5, a Selectivity ratio [2] of 100 and a Selectivity ratio [3] of 100. The Selectivity ratio [4] was 100, the Selectivity ratio [5] was 100 and the MIC (Enterococcus faecalis) was 0.14 µM. The Selectivity ratio [6] was 100, the MIC (Lactobacillus crispatus [7]) was 36.8 µM and the Selectivity ratio [8] was 100. The MIC (Enterococcus faecium) was 0.29 µM, the Ratio (Clostridioides difficile [9]) was 2.5 and the Papp [10] was 0.1 10^-6 cm/s. It also gave an MIC (Lactobacillus crispatus [11]) of 36.8 µM, a Selectivity ratio [12] of 100 and a survival at 50 mg/kg (Clostridioides difficile [13]) of 100%. The Selectivity ratio [14] was 100, the Ratio (Clostridioides difficile [15]) was 2.5 and the Selectivity ratio [16] was 100. For the same compound, the Activity (Clostridioides difficile [17]) was <1.1 10^-9No_unit, the Activity (Clostridioides difficile [18]) was <1.1 10^-9No_unit and the Selectivity ratio [19] was 100. The Selectivity ratio [20] was 100, the MIC (Clostridioides difficile [21]) was 0.04 µM and the Selectivity ratio [22] was 100. For the same compound, the Selectivity ratio [23] was 100, the Ratio (Clostridioides difficile [24]) was 2.5 and the MIC (Phocaeicola dorei) was 4.6 µM. For the same compound, the Papp [25] was 0.2 10^-6 cm/s, the Selectivity ratio [26] was 100 and the Selectivity ratio [27] was 100. The Selectivity ratio [28] was greater than 9000, the Selectivity ratio [29] was 100 and the Selectivity ratio [30] was 100. For the same compound, the Ratio (Clostridioides difficile [31]) was 2.5, the Selectivity ratio [32] was 100 and the Activity (Caco-2) was “Non-Toxic”.
